# Measurements: PMC9662183 (Journal of medicinal chemistry, 2022)
# Entries after “also recorded” stand apart in the source; their conditions may differ.
# How the values were obtained:
# [1] = Stability in simulated gastric fluid; type: in vitro ADME
# Method in brief: (§1)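 Test compound at 1 μM final was incubated at 37 °C in CD-1 mouse plasma, or in simulated gastric or intestinal fluid made per the USP National Formulary. Samples were taken at 0, 5, 15, 30, 60, 120 and 240 min and quenched with 3 volumes of acetonitrile/1% formic acid, then centrifuged. Prodrug and released parent were measured by HPLC-UV (Fmoc-Cl derivatization, 254 nm) and/or LC-MS/MS (MRM), and t1/2 was calculated.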
# [2] = Conversion of prodrugs into ψ-GSH in brain homogenate; type: in vitro ADME, mouse; settings: freshly prepared brain homogenates containing proteinase inhibitors
# [3] = Conversion of prodrugs into ψ-GSH in liver homogenate; type: in vitro ADME, mouse; settings: liver homogenates
# [4] = Brain and plasma distribution study in CD-1 mice; type: in vivo, mouse; settings: CD1 mice
# [5] = system: i.c.v. Aβ1–42-injected C57BL/6 mice; experiment: Spontaneous alternation T-maze in i.c.v. Aβ1–42-injected mice; type: in vivo, mouse; settings: for T-maze alternation rate: mouse, in vivo, po, 250 mg/kg
# [6] = system: GFAP and Iba1 staining; type: in vivo, mouse; settings: i.c.v. Aβ-injected mice, 250 mg/kg oral
# [7] = system: brain GSH; experiment: Quantitation of GSH in brain of i.c.v. Aβ-injected mice; type: in vivo, mouse; settings: 250 mg/kg oral
# [8] = system: glyoxalase enzyme pathway (AGE content); experiment: Brain advanced glycation endproducts; type: in vivo, mouse; settings: i.c.v. Aβ-injected mice, 250 mg/kg oral
# [9] = Stability in mouse plasma; type: in vitro ADME; settings: mouse plasma (CD-1), 1 μM, 37 °C
# Method in brief: as §1
# [10] = Stability in mouse liver homogenate; type: in vitro ADME; settings: for Half-life, tissue homogenate liver: mouse liver homogenate, 1 μM, 37 °C
# [11] = Stability in simulated intestinal fluid; type: in vitro ADME; settings: SIF, 1 μM, 37 °C
# Method in brief: as §1
# [12] = Stability in mouse brain homogenate; type: in vitro ADME; settings: 1 μM, 37 °C
# [13] = system: glyoxalase pathway (D-lactate); experiment: Brain D-lactate measurement; type: in vivo, mouse; settings: wild type C57BL/6 mice, 500 mg/kg oral, multiple time points
Compound,conversion into / release of ψ-GSH in brain homogenate [2],conversion into / release of ψ-GSH in liver homogenate [3],T-maze alternation rate [5],Iba1 staining in dorsal hippocampus [6],brain reduced GSH compared to the Aβ-only group [7],brain total AGE content versus Aβ1–42 group [8],"Half-life, plasma [9]","Half-life, tissue homogenate liver [10]",also measured
"CC(=O)SC[C@H](NC(=O)NC[C@H](N)C(=O)O)C(=O)NCC(=O)O [prodrug 1, NH2-γ-L-Glz[-L-Cys(SAc)-Gly-OH]-OH]",–,–,–,–,–,–,–,–,half-life at 1 μM ([1]; simulated gastric fluid (SGF)): ~24 h
"Cl.N[C@@H](CNC(=O)N[C@@H](CS)C(=O)NCC(=O)OC1CCCC1)C(=O)OC1CCCC1 [prodrug 5, HCl.NH2-γ-L-Glz[-L-Cys(SH)-Gly-OcPe]-OcPe]",relatively higher and sustained release; also recorded: detected,relatively higher and sustained release; also recorded: detected,effective in improving the alternation behavior,significantly reduced,significantly increased,significantly reduced,–,–,"plasma Cmax versus ψ-GSH ([4]; 250 mg/kg oral, comparison ψ-GSH 500 mg/kg i.p.): increased Cmax; brain levels of ψ-GSH after prodrug administration versus ψ-GSH treatment ([4]; prodrug 250 mg/kg oral vs ψ-GSH 500 mg/kg i.p.): lower than; relative brain AUC ([4]; prodrug 250 mg/kg oral, 2-6 h): 1.22 nmol·h/mg tissue"
NH2-γ-L-Glz[-L-Thz-Gly-OH]-OH [prodrug 4],–,–,–,–,–,–,30.64 h,115.5 h,–
N-Ethyloxycarbonyl-γ-L-Glz[-L-Cys(SCOOEt)-Gly-OH]-OH [prodrug 7],detected,detected,effective in improving the alternation behavior,significantly reduced,significantly increased,significantly reduced,113.6 h,1.30 h,"Half-life, GI tract gastric phase ([1]; SGF, 1 μM, 37 °C): 17.96 h; Half-life, GI tract intestinal phase [11]: 24.24 h; Half-life, tissue homogenate brain [12]: 9.79 h; T-maze repetitive arm entries ([5]; oral treatment, 250 mg/kg once a day, Aβ-only 3.22 ± 0.27): 1.00 ± 0.31; GFAP staining in dorsal hippocampus [6]: significant reduction; astrocytic and microglial reactivity (GFAP, Iba1) in dentate gyrus [6]: Mitigation; brain D-lactate release [13]: immediate spike"
"CCOC(=O)SC[C@H](NC(=O)NC[C@H](N)C(=O)OC1CCCC1)C(=O)NCC(=O)OC1CCCC1 [prodrug 6, NH2-γ-L-Glz[-L-Cys(SCOOEt)-Gly-OcPe]-OcPe]",relatively higher and sustained release,relatively higher and sustained release,–,–,–,–,–,–,major metabolite in liver homogenate incubates ([10]; liver homogenate): thiocarbonate cleavage product
